Rtt109 Vps75 – inhibitors of Candida albicans Rtt109/Vps75 histone acetyltransferase; inhibition, % at 34.9 µM; Q5AAJ8; purified Rtt109/Vps75, ThioGlo CoA-SH fluorescence, 4 h; 330,000 compounds, 0.16% hits;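 active = inhibition of at least 50% in every replicate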
Target sequence (Q5AAJ8 whole entry, looked up): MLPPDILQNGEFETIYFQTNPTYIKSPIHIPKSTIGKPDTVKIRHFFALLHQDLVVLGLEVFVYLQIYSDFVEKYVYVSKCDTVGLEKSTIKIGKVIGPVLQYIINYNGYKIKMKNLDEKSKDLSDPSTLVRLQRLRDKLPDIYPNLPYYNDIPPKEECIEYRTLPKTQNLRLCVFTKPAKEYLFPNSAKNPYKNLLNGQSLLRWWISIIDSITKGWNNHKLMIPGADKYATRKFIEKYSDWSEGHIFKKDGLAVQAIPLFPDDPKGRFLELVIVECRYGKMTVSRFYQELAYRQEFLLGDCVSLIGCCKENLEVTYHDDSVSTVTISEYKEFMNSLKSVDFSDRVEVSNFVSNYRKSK
Env fusion inh – HIV envelope-mediated fusion inhibition. inhibition, % at 12.3 µM. 360,000 compounds, 1.1% hits. HeLa-JRFL Env/CEM21 cell fusion, luciferase. AID 651610;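 active = mean replicate inhibition score of at least 50 and every replicate individually at or above 50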
SR-BI uptake up – SR-BI HDL lipid transfer activation; CHO ldlA[mSR-BI] cells, DiI-HDL uptake fluorescence, 3 h; 100 = double the neutral-control signal; activation, % at 12.5 µM; 320,000 compounds, 0.096% hits; AID 504775;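 active = mean replicate activation of at least 60% and every replicate at or above 60%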
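Test system: SR-BI-overexpressing, LDLR-lacking CHO cells; Also added: labelled HDL, 10 µg/mL; Measured by: bottom-read cell fluorescence after medium removal, ex 550/em 595 nm; Timing: 3 h uptake period with compound, 37 °C; Buffer or medium: F12, 0.5% BSA, 25 mM HEPES; Doses: single compound concentration, delivered by pin transfer.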
SR-BI HDL uptake – inhibitors of mouse SR-BI mediated HDL lipid uptake; Q61009; ldlA[mSR-BI] CHO cells, DiI-HDL uptake fluorescence, 3 h; inhibition, % at 12.5 µM; 320,000 compounds, 0.96% hits; AID 488896;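 active = mean replicate inhibition of at least 70% and a set share of replicates each scoring 70 or more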
N-glyco inh – blocks N-linked glycosylation in D54 reporter cells; D54 ERlucT glycosylation luciferase reporter, 24 h; percent of 100 nM tunicamycin response; reporter increase, % at 12.5 µM; 360,000 compounds, 0.23% hits;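 active = mean luciferase reporter signal, scaled so untreated is 0 and the glycosylation-blocking control 100, at or above a set limit in every replicate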;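 also: luciferase carries N-glycosylation sites so blocking glycosylation raises the light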
PglD inh – blocks C. jejuni PglD acetyltransferase activity; purified PglD enzyme, DTNB colorimetric CoA detection; inhibition, % at 12.5 µM; 360,000 compounds, 0.098% hits; AID 602405; in the data active = inhibition above about 16%, passing the limit was not always enough
Numbers stand for hits; n = inactive; u = inconclusive; x = no result shown; ! = not confirmed by another sample; [ ] = another dose, or the depositor's remark. Rows were chosen to be rich in hits. Some 1.9% of all compounds tested hit in one or more screens of this group.

SMILES | Rtt109 Vps75 | Env fusion inh | SR-BI uptake up | SR-BI HDL uptake | N-glyco inh | PglD inh
O=C(c1ccc(F)cc1)C1CCN(CCn2c(=O)[nH]c3ccccc3c2=O)CC1 | n | 61! | n | n | n | n
CC(C)COC(=O)N(C)C[C@H]1OCc2ccccc2-c2c(n(C)c3ccccc23)C(=O)N([C@H](C)CO)C[C@@H]1C | x | 62[16.7 µM] | x | x | x | n
Nc1ccc2c(c1)Cc1cc(Cl)c(Cl)cc1-2 | n | 59.9 | n | n | n | n
CN(CC(=O)Nc1ccc(Cl)cc1)C(=O)c1cccc(S(=O)(=O)NCc2ccccc2)c1 | 60 | u | n | n | n | n
COc1cccc(S(=O)(=O)N2CC3(CN[C@H](CO)c4[nH]c5cc(OC)ccc5c43)C2)c1 | x | n | x | x | x | x
COc1cc(C(=O)Nc2ccc(Cl)c(C(F)(F)F)c2)cc(OC)c1OC | n | x | n | n | n | n
O=C(C[C@@H]1CC[C@@H]2[C@H](COC[C@@H](O)CN2S(=O)(=O)c2ccccc2)O1)NCc1ccc(-c2ccccc2)cc1 | x | n | x | x | x | n
C[C@@H]1CN([C@H](C)CO)C(=O)c2cc(C#CC3CC3)cnc2O[C@H]1CN(C)C(=O)c1ccc(F)cc1 | x | n | x | x | x | n
COc1cccc(NC(=O)c2cc(-c3cccnc3)nc3c(Cl)cccc23)c1 | n | n | n | 82.3 | n | n
COC(=O)[C@]1(Cc2ccccc2)N[C@H](CN(C)S(=O)(=O)c2ccc(C(C)(C)C)cc2)[C@@H]2C(=O)N(Cc3ccccc3)C(=O)[C@@H]21 | n | n | x | x | n | n
Cc1ccc(S(=O)(=O)Nc2ccc3c(c2)C(=O)N([C@H](C)CO)C[C@@H](C)[C@H](CN(C)Cc2ccc(C(F)(F)F)cc2)OCCCC[C@@H](C)O3)cc1 | x | 65[16.7 µM] | x | x | x | n
CCC(=O)Nc1ccc2c(c1)OC[C@@H](C)N(CC1CCCCC1)C[C@@H](C)[C@@H](OC)CN(C)C2=O | x | n | x | x | x | n
COc1ccc(OC)c(NC(=O)C2(C)CCN2CCOc2ccccc2)c1 (stereo not given) | x | 66 | x | x | n | n
C[C@@H]1CCCCO[C@H](CN(C)Cc2ccccc2)[C@@H](C)CN([C@@H](C)CO)C(=O)c2cc(NS(=O)(=O)c3ccc(F)cc3)ccc2O1 | x | n | x | x | x | n
COc1ccc(COc2cc(-c3cccc(OC)c3)nc3ccc(NC(=O)c4ccc(OC)cc4)cc23)cc1 | n | n | n | 73 | n | n
COc1ccccc1CN(C)C(=O)CN1CCN(C(=O)c2cccs2)CC1 | n | 68 | n | n | n | n
O=C(CSc1nc(-c2ccccc2)c(-c2ccccc2)[nH]1)N1CCN(S(=O)(=O)c2ccccc2)CC1 | n | 84 | n | n | n | n
C[C@@]12C(=O)Nc3ccc(F)cc3C(=O)N1[C@H]1c3cc(Br)ccc3OC[C@@H]1[C@@H]2c1ccccc1 | n | 57 | n | n | n | n
CCOc1ccc(C(=O)n2cc(C(=O)OC)c3ccccc32)cc1 | n | n | n | n | n | n
CCOC(=O)C1CCCN(Cc2nc(N)nc(Nc3ccc(Cl)cc3)n2)C1 (stereo not given) | n | x | n | n | n | n
COc1ccc(S(=O)(=O)N[C@@H]2C=C[C@H](CC(=O)N3CCC(Cc4ccccc4)CC3)O[C@@H]2CO)cc1 | x | 63[16.7 µM] | x | x | x | n
COc1cccc(/C=N/NC(=O)c2cc3c(OC)c(OC)ccc3[nH]2)c1OC | n | n | n | n | n | x
CCOC(=O)N1CCN(C(=O)CSCC(=O)Nc2nc(-c3ccc(OC)cc3)cs2)CC1 | n | n | n | n | n | n
O=C(CSc1nnc(-c2cccnc2)s1)Nc1ccnc2ccccc12 | n | 55.4 | n | n | n | x
CN(C(=O)c1cccc(NC(=O)Cc2ccc(NC(=O)C3CCCN(C(=O)C4CCC4)C3)cc2)c1)C1CCCCC1 (stereo not given) | n | n | n | 88 | n | n
SMILES | Rtt109 Vps75 | Env fusion inh | SR-BI uptake up | SR-BI HDL uptake | N-glyco inh | PglD inh
Cc1ccc(-c2ccc3c(c2)O[C@@H](CN(C)Cc2cccnc2)[C@@H](C)CN([C@@H](C)CO)S3(=O)=O)cc1 | x | n | x | x | x | n
C[C@@H]1CN([C@H](C)CO)S(=O)(=O)c2ccc(-c3ccccc3)cc2O[C@H]1CN(C)Cc1ccccc1 | x | 55[16.7 µM] | x | x | x | x
c1ccc(-c2n[nH]c(-c3ccccc3)c2-c2nc3ccccc3[nH]2)cc1 | n | n | n | n | 31 | n
C[C@@H]1CCCCO[C@@H](CN(C)Cc2ccc(C(F)(F)F)cc2)[C@H](C)CN([C@@H](C)CO)C(=O)c2cc(NS(=O)(=O)c3cccs3)ccc2O1 | x | n | x | x | x | n
C[C@H]1CN([C@@H](C)CO)C(=O)c2cc(NC(=O)Cn3cnnn3)ccc2O[C@@H]1CN(C)S(=O)(=O)c1ccc(Cl)cc1 | x | n | x | x | x | x
CSc1sc(-c2ccnc(SCC(=O)C(C)(C)C)n2)c2c1C(=O)CC(C)(C)C2 | n | 65 | n | n | n | x
O=C(Nc1ccc(CN2CCOCC2)cc1)c1ccc(-c2cccc([N+](=O)[O-])c2)o1 | n | n | n | 72.1 | n | n
COc1ccccc1/C=N/NC(=O)c1[nH]c(C)c(C(=O)N/N=C/c2ccccc2OC)c1C | n | n | n | 83 | n | x
O=C(C[C@H]1C[C@H]2c3cc(NC(=O)C4CCC4)ccc3O[C@H]2[C@H](CO)O1)NCc1ccc(Cl)cc1 | x | n | x | x | x | n
COc1ccc(/C(C)=N/NC(=O)c2cccc(S(=O)(=O)N3CCCC3)c2)c(O)c1 | n | 82 | n | 103 | n | n
COC(=O)c1ccc(COc2ccccc2/C=C(\C#N)C(=O)Nc2ccccc2C)cc1 | n | x | n | n | n | n
CO[C@H]1CN(C)C(=O)c2ccc(NC(=O)C3CC3)cc2OC[C@H](C)N(Cc2cc(F)ccc2F)C[C@@H]1C | x | 81[16.7 µM] | x | x | x | n
C[C@@H]1CN([C@@H](C)CO)C(=O)Cc2cc(NC(=O)Nc3cccc4ccccc34)ccc2O[C@@H]1CN(C)C(=O)Nc1ccc2c(c1)OCO2 | x | n | x | x | x | n
CC(C)CNC(=O)c1cccc(NC(=O)c2ccc3c(c2)C(=O)N(C)C3=O)c1 | n | n | n | 81 | n | n
COC(=O)COc1ccc(/C=C2/SC(=O)N(CC(=O)N3CCCC3)C2=O)cc1Br | n | n | n | n | n | x
O=C(CSc1nc2sc3c(c2c(=O)n1-c1ccccc1)CCCC3)NCc1ccco1 | n | 66 | n | n | n | n
NC(=S)N/N=C/c1ccc(-c2ccc([N+](=O)[O-])cc2)o1 | n | n | n | 71 | n | x
CCOc1cccc(/C=C(/C#N)c2nc3ccccc3[nH]2)c1OCC(=O)O | n | n | n | n | n | n
CCCC[n+]1c(C)sc2ccc(C)cc21 | n | n | n | n | n | x
O=C(O)CSc1nc(-c2ccccc2)c(-c2ccccc2)[nH]1 | n | n | x | x | n | x
COc1ccc(S(=O)(=O)N2CCCOC2CNC(=O)C(=O)NCCCn2ccnc2)cc1OC (stereo not given) | n | n | 70.5 | n | n | x
O=C(C[C@@H]1CC[C@@H](NC(=O)C2CC2)[C@@H](CO)O1)NCCCN1CCOCC1 | x | n | x | x | x | n
CO[C@H]1CN(C)C(=O)c2ccc(NS(=O)(=O)c3ccc(C)cc3)cc2OC[C@H](C)NC[C@@H]1C | x | n | x | x | x | x

Bioassay records as filed in PubChem BioAssay.
